From ChEMBL document CHEMBL5724801, “EUbOPEN Chemogenomics Library - Multiplex” (2024)
Several values for one entry are separate records, joined by “and”; a condition that tells them apart may be missing. Equal values may be shown once.

Key:
U2OS = assay: Multiplex assay against U2OS; type: toxicity, cell-based; settings: human
How it was run: (§1)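 Values for tubulin, mitochondrial-mass and membrane-permeability phenotypes are per cents of cells with healthy nuclei. These cells were identified by CellPathfinder machine-learning gating of live cells that had been stained at seeding with Hoechst33342, BioTracker Green Microtubule Cytoskeleton Dye, MitoTracker Red and Annexin V Alexa Fluor 680 and imaged on a CQ1 microscope at 37°C and 5% CO2 after compound addition. The gating first set Hoechst high-intensity objects apart from normal cells, then split normal cells into healthy, pyknosed or fragmented nuclei, and pyknosed cells into mitotic or apoptotic.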

Fibroblast = assay: Multiplex assay against human fibroblast; type: toxicity, cell-based; how it was run: as §1
[1] = 12 h, 1 µM, compound concentration 1 uM
[2] = 12 h, 10 µM, compound concentration 10 uM
[3] = 24 h, 1 µM, compound concentration 1 uM
[4] = 24 h, 10 µM, compound concentration 10 uM
[5] = 48 h, 1 µM, compound concentration 1 uM
[6] = 48 h, 10 µM, compound concentration 10 uM

SMILES: CC(C)(O)C(=O)N1CCN(c2ccc(C(F)(F)F)c(C3=C(c4c[nH]c5ccccc45)C(=O)NC3=O)c2)CC1
- Population Apoptotic (%) (U2OS; [1]): 88% and 92%
- Population Fragmented Nuclei (%) (U2OS; [1]): 29% and 14%
- Population Healthy Nuclei (%) (U2OS; [1]): 63% and 75%
- Population Hoechst High Intensity Objects (%) (U2OS; [1]): 3% and 1%
- Population Membrane Permeable-Phenotype (%) (U2OS; [1]): 5% and 4%
- Population Mitochondria Different-Phenotype (%) (U2OS; [1]): 2% and 4%
- Population Mitotic Cells (%) (U2OS; [1]): 11% and 7%
- Population Normal (%) (U2OS; [1]): 96% and 98%
- Population Pyknosed Nuclei (%) (U2OS; [1]): 7% and 9%
- Population Tubulin-Different-Phenotype (%) (U2OS; [1]): 3%
- Total Cell Count (U2OS; [1]): 238 and 134
- Population Apoptotic (%) (U2OS; [2]): 76% and 50%
- Population Healthy Nuclei (%) (U2OS; [2]): 46% and 77%
- Population Hoechst High Intensity Objects (%) (U2OS; [2]): 6% and 1%
- Population Membrane Permeable-Phenotype (%) (U2OS; [2]): 39% and 14%
- Population Mitochondria Different-Phenotype (%) (U2OS; [2]): 23% and 14%
- Population Mitotic Cells (%) (U2OS; [2]): 24% and 50%
- Population Normal (%) (U2OS; [2]): 93% and 98%
- Population Pyknosed Nuclei (%) (U2OS; [2]): 16%
- Population Tubulin-Different-Phenotype (%) (U2OS; [2]): 30% and 15%
- Total Cell Count (U2OS; [2]): 166 and 148
- Population Apoptotic (%) (U2OS; [3]): 89% and 82%
- Population Fragmented Nuclei (%) (U2OS; [3]): 27% and 22%
- Population Healthy Nuclei (%) (U2OS; [3]): 61% and 67%
- Population Hoechst High Intensity Objects (%) (U2OS; [3]): 3% and 0%
- Population Membrane Permeable-Phenotype (%) (U2OS; [3]): 7% and 4%
- Population Mitochondria Different-Phenotype (%) (U2OS; [3]): 3% and 2%
- Population Mitotic Cells (%) (U2OS; [3]): 10% and 17%
- Population Normal (%) (U2OS; [3]): 96% and 100%
- Population Pyknosed Nuclei (%) (U2OS; [3]): 11% and 9%
- Population Tubulin-Different-Phenotype (%) (U2OS; [3]): 5% and 2%
- Total Cell Count (U2OS; [3]): 263 and 172
- Population Apoptotic (%) (U2OS; [4]): 87% and 70%
- Population Fragmented Nuclei (%) (U2OS; [4]): 48% and 16%
- Population Healthy Nuclei (%) (U2OS; [4]): 27% and 53%
- Population Hoechst High Intensity Objects (%) (U2OS; [4]): 6% and 2%
- Population Membrane Permeable-Phenotype (%) (U2OS; [4]): 11% and 15%
- Population Mitochondria Different-Phenotype (%) (U2OS; [4]): 34% and 24%
- Population Mitotic Cells (%) (U2OS; [4]): 12% and 29%
- Population Normal (%) (U2OS; [4]): 93% and 97%
- Population Pyknosed Nuclei (%) (U2OS; [4]): 24% and 29%
- Population Tubulin-Different-Phenotype (%) (U2OS; [4]): 15% and 11%
- Total Cell Count (U2OS; [4]): 172 and 152
- Population Apoptotic (%) (U2OS; [5]): 95% and 85%
- Population Fragmented Nuclei (%) (U2OS; [5]): 21% and 17%
- Population Healthy Nuclei (%) (U2OS; [5]): 65% and 73%
- Population Hoechst High Intensity Objects (%) (U2OS; [5]): 3% and 1%
- Population Membrane Permeable-Phenotype (%) (U2OS; [5]): 6% and 7%
- Population Mitochondria Different-Phenotype (%) (U2OS; [5]): 4% and 3%
- Population Mitotic Cells (%) (U2OS; [5]): 4% and 14%
- Population Normal (%) (U2OS; [5]): 96% and 98%
- Population Pyknosed Nuclei (%) (U2OS; [5]): 12% and 9%
- Population Tubulin-Different-Phenotype (%) (U2OS; [5]): 5% and 2%
- Total Cell Count (U2OS; [5]): 377 and 233
- Population Apoptotic (%) (U2OS; [6]): 95% and 96%
- Population Fragmented Nuclei (%) (U2OS; [6]): 57% and 31%
- Population Healthy Nuclei (%) (U2OS; [6]): 11% and 27%
- Population Hoechst High Intensity Objects (%) (U2OS; [6]): 14% and 7%
- Population Membrane Permeable-Phenotype (%) (U2OS; [6]): 27% and 17%
- Population Mitochondria Different-Phenotype (%) (U2OS; [6]): 16% and 14%
- Population Mitotic Cells (%) (U2OS; [6]): 4% and 3%
- Population Normal (%) (U2OS; [6]): 85% and 92%
- Population Pyknosed Nuclei (%) (U2OS; [6]): 30% and 41%
- Population Tubulin-Different-Phenotype (%) (U2OS; [6]): 11% and 17%
- Total Cell Count (U2OS; [6]): 177 and 163
- Population Apoptotic (%) (Fibroblast; [1]): 41% and 32%
- Population Fragmented Nuclei (%) (Fibroblast; [1]): 14% and 30%
- Population Healthy Nuclei (%) (Fibroblast; [1]): 68% and 46%
- Population Hoechst High Intensity Objects (%) (Fibroblast; [1]): 2% and 5%
- Population Membrane Permeable-Phenotype (%) (Fibroblast; [1]): 0% and 5%
- Population Mitochondria Different-Phenotype (%) (Fibroblast; [1]): 9% and 5%
- Population Mitotic Cells (%) (Fibroblast; [1]): 58% and 67%
- Population Normal (%) (Fibroblast; [1]): 97% and 94%
- Population Pyknosed Nuclei (%) (Fibroblast; [1]): 17% and 22%
- Population Tubulin-Different-Phenotype (%) (Fibroblast; [1]): 30% and 56%
- Total Cell Count (Fibroblast; [1]): 144 and 170
- Population Apoptotic (%) (Fibroblast; [2]): 33% and 35%
- Population Fragmented Nuclei (%) (Fibroblast; [2]): 17% and 26%
- Population Healthy Nuclei (%) (Fibroblast; [2]): 50% and 31%
- Population Hoechst High Intensity Objects (%) (Fibroblast; [2]): 4% and 6%
- Population Mitochondria Different-Phenotype (%) (Fibroblast; [2]): 25% and 10%
- Population Mitotic Cells (%) (Fibroblast; [2]): 66% and 64%
- Population Normal (%) (Fibroblast; [2]): 96% and 93%
- Population Pyknosed Nuclei (%) (Fibroblast; [2]): 32% and 42%
- Population Tubulin-Different-Phenotype (%) (Fibroblast; [2]): 83% and 90%
- Total Cell Count (Fibroblast; [2]): 125 and 137
- Population Apoptotic (%) (Fibroblast; [3]): 50% and 31%
- Population Fragmented Nuclei (%) (Fibroblast; [3]): 22% and 31%
- Population Healthy Nuclei (%) (Fibroblast; [3]): 61% and 45%
- Population Hoechst High Intensity Objects (%) (Fibroblast; [3]): 1% and 8%
- Population Membrane Permeable-Phenotype (%) (Fibroblast; [3]): 0% and 2%
- Population Mitochondria Different-Phenotype (%) (Fibroblast; [3]): 3% and 8%
- Population Mitotic Cells (%) (Fibroblast; [3]): 50% and 68%
- Population Normal (%) (Fibroblast; [3]): 98% and 91%
- Population Pyknosed Nuclei (%) (Fibroblast; [3]): 16% and 23%
- Population Tubulin-Different-Phenotype (%) (Fibroblast; [3]): 40% and 58%
- Total Cell Count (Fibroblast; [3]): 161 and 176
- Population Apoptotic (%) (Fibroblast; [4]): 26% and 36%
